Legend:
Staphylococcus aureus [1] = test: Antibacterial activity against Staphylococcus aureus ATCC 29213 assessed as reduction in bacterial growth incubated for 16 to 20 hrs by CLSI-based broth microdilution method; format: functional; details: time 16-20 hrs
In short: (§1)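 Broth microdilution following CLSI, in cation-adjusted Mueller-Hinton broth. Inoculum from a 4-6 h culture (~10^8 CFU/mL), diluted to ~10^6 CFU/mL. Water stocks were serially diluted in MHB (256 to 0.5 µg/mL) and mixed 1:1 with the inoculum. Plates ran 16-20 h at 37 °C. MIC was read visually. Each concentration was tested in duplicate, and the experiment was repeated at least twice.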

[2] = Solubility of the compound in water at room temperature; format: physicochemical; details: buffer
Escherichia coli = test: Antibacterial activity against Escherichia coli ATCC 25922 assessed as reduction in bacterial growth incubated 16 to 20 hrs by CLSI-based broth microdilution method; format: functional; details: time 16-20 hrs; in short: as §1
Enterococcus faecalis = test: Antibacterial activity against Enterococcus faecalis ATCC 29212 assessed as reduction in bacterial growth incubated 16 to 20 hrs by CLSI-based broth microdilution method; format: functional; details: time 16-20 hrs; in short: as §1
Salmonella enterica = test: Antibacterial activity against Salmonella enterica ATCC 8387 assessed as reduction in bacterial growth incubated for 16 to 20 hrs by CLSI-based broth microdilution method; format: functional; details: time 16-20 hrs; in short: as §1
Enterobacteriaceae [3] = test: Antibacterial activity against NDM1 producing carbapenem-resistant Enterobacteriaceae clinical isolate 9 assessed as reduction in bacterial growth incubated for 16 to 20 hrs by CLSI-based broth microdilution method; format: functional; details: time 16-20 hrs
In short: (§2)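 Clinical isolates tested by broth microdilution in cation-adjusted Mueller-Hinton broth. Cultures grown 4-6 h (~10^8 CFU/mL) were diluted to ~10^6 CFU/mL and mixed 1:1 with compound serial dilutions made from 256 down to 0.5 µg/mL (pre-mixing). Plates held at 37 °C for 16-20 h, then read for growth. Each concentration run in duplicate, whole experiment at least twice.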

Enterobacteriaceae [4] = test: Antibacterial activity against NDM1 producing carbapenem-resistant Enterobacteriaceae clinical isolate 2 assessed as reduction in bacterial growth incubated for 16 to 20 hrs by CLSI-based broth microdilution method; format: functional; details: time 16-20 hrs; in short: as §2
Staphylococcus aureus [5] = test: Antibacterial activity against methicillin-resistant Staphylococcus aureus clinical isolate 10 assessed as reduction in bacterial growth incubated for 16 to 20 hrs by CLSI-based broth microdilution method; format: functional; details: time 16-20 hrs; in short: as §2
Enterobacteriaceae [6] = test: Antibacterial activity against NDM1 producing carbapenem-resistant Enterobacteriaceae clinical isolate 1 assessed as reduction in bacterial growth incubated for 16 to 20 hrs by CLSI-based broth microdilution method; format: functional; details: time 16-20 hrs; in short: as §2
Staphylococcus aureus [7] = test: Antibacterial activity against methicillin-resistant Staphylococcus aureus clinical isolate 7 assessed as reduction in bacterial growth incubated for 16 to 20 hrs by CLSI-based broth microdilution method; format: functional; details: time 16-20 hrs; in short: as §2
Staphylococcus aureus [8] = test: Antibacterial activity against methicillin-resistant Staphylococcus aureus clinical isolate 2 assessed as reduction in bacterial growth incubated for 16 to 20 hrs by CLSI-based broth microdilution method; format: functional; details: time 16-20 hrs; in short: as §2
Klebsiella pneumoniae [9] = test: Antibacterial activity against carbapenem-resistant Klebsiella pneumoniae clinical isolate 2 assessed as reduction in bacterial growth incubated for 16 to 20 hrs by CLSI-based broth microdilution method; format: functional; details: time 16-20 hrs; in short: as §2
Klebsiella pneumoniae [10] = test: Antibacterial activity against carbapenem-resistant Klebsiella pneumoniae clinical isolate 7 assessed as reduction in bacterial growth incubated for 16 to 20 hrs by CLSI-based broth microdilution method; format: functional; details: time 16-20 hrs; in short: as §2
Staphylococcus aureus [11] = test: Antibacterial activity against methicillin-resistant Staphylococcus aureus clinical isolate 3 assessed as reduction in bacterial growth incubated for 16 to 20 hrs by CLSI-based broth microdilution method; format: functional; details: time 16-20 hrs; in short: as §2
Klebsiella pneumoniae [12] = test: Antibacterial activity against carbapenem-resistant Klebsiella pneumoniae clinical isolate 4 assessed as reduction in bacterial growth incubated for 16 to 20 hrs by CLSI-based broth microdilution method; format: functional; details: time 16-20 hrs; in short: as §2
Klebsiella pneumoniae [13] = test: Antibacterial activity against carbapenem-resistant Klebsiella pneumoniae clinical isolate 1 assessed as reduction in bacterial growth incubated for 16 to 20 hrs by CLSI-based broth microdilution method; format: functional; details: time 16-20 hrs; in short: as §2
Staphylococcus aureus [14] = test: Antibacterial activity against methicillin-resistant Staphylococcus aureus clinical isolate 6 assessed as reduction in bacterial growth incubated for 16 to 20 hrs by CLSI-based broth microdilution method; format: functional; details: time 16-20 hrs; in short: as §2
Staphylococcus aureus [15] = test: Antibacterial activity against methicillin-resistant Staphylococcus aureus clinical isolate 9 assessed as reduction in bacterial growth incubated for 16 to 20 hrs by CLSI-based broth microdilution method; format: functional; details: time 16-20 hrs; in short: as §2
Staphylococcus aureus [16] = test: Antibacterial activity against methicillin-resistant Staphylococcus aureus clinical isolate 5 assessed as reduction in bacterial growth incubated for 16 to 20 hrs by CLSI-based broth microdilution method; format: functional; details: time 16-20 hrs; in short: as §2
Klebsiella pneumoniae [17] = test: Antibacterial activity against carbapenem-resistant Klebsiella pneumoniae clinical isolate 3 assessed as reduction in bacterial growth incubated for 16 to 20 hrs by CLSI-based broth microdilution method; format: functional; details: time 16-20 hrs; in short: as §2
Enterobacteriaceae [18] = test: Antibacterial activity against NDM1 producing carbapenem-resistant Enterobacteriaceae clinical isolate 3 assessed as reduction in bacterial growth incubated for 16 to 20 hrs by CLSI-based broth microdilution method; format: functional; details: time 16-20 hrs; in short: as §2
Klebsiella pneumoniae [19] = test: Antibacterial activity against carbapenem-resistant Klebsiella pneumoniae clinical isolate 9 assessed as reduction in bacterial growth incubated for 16 to 20 hrs by CLSI-based broth microdilution method; format: functional; details: time 16-20 hrs; in short: as §2
Klebsiella pneumoniae [20] = test: Antibacterial activity against carbapenem-resistant Klebsiella pneumoniae clinical isolate 10 assessed as reduction in bacterial growth incubated for 16 to 20 hrs by CLSI-based broth microdilution method; format: functional; details: time 16-20 hrs; in short: as §2
Klebsiella pneumoniae [21] = test: Antibacterial activity against carbapenem-resistant Klebsiella pneumoniae clinical isolate 8 assessed as reduction in bacterial growth incubated for 16 to 20 hrs by CLSI-based broth microdilution method; format: functional; details: time 16-20 hrs; in short: as §2
Enterobacteriaceae [22] = test: Antibacterial activity against NDM1 producing carbapenem-resistant Enterobacteriaceae clinical isolate 8 assessed as reduction in bacterial growth incubated for 16 to 20 hrs by CLSI-based broth microdilution method; format: functional; details: time 16-20 hrs; in short: as §2
Staphylococcus aureus [23] = test: Antibacterial activity against methicillin-resistant Staphylococcus aureus clinical isolate 4 assessed as reduction in bacterial growth incubated for 16 to 20 hrs by CLSI-based broth microdilution method; format: functional; details: time 16-20 hrs; in short: as §2
Klebsiella pneumoniae [24] = test: Antibacterial activity against carbapenem-resistant Klebsiella pneumoniae clinical isolate 5 assessed as reduction in bacterial growth incubated for 16 to 20 hrs by CLSI-based broth microdilution method; format: functional; details: time 16-20 hrs; in short: as §2
Staphylococcus aureus [25] = test: Antibacterial activity against methicillin-resistant Staphylococcus aureus clinical isolate 8 assessed as reduction in bacterial growth incubated for 16 to 20 hrs by CLSI-based broth microdilution method; format: functional; details: time 16-20 hrs; in short: as §2
Enterobacteriaceae [26] = test: Antibacterial activity against NDM1 producing carbapenem-resistant Enterobacteriaceae clinical isolate 4 assessed as reduction in bacterial growth incubated for 16 to 20 hrs by CLSI-based broth microdilution method; format: functional; details: time 16-20 hrs; in short: as §2
Enterobacteriaceae [27] = test: Antibacterial activity against NDM1 producing carbapenem-resistant Enterobacteriaceae clinical isolate 10 assessed as reduction in bacterial growth incubated for 16 to 20 hrs by CLSI-based broth microdilution method; format: functional; details: time 16-20 hrs; in short: as §2
Enterobacteriaceae [28] = test: Antibacterial activity against NDM1 producing carbapenem-resistant Enterobacteriaceae clinical isolate 6 assessed as reduction in bacterial growth incubated for 16 to 20 hrs by CLSI-based broth microdilution method; format: functional; details: time 16-20 hrs; in short: as §2
Enterobacteriaceae [29] = test: Antibacterial activity against NDM1 producing carbapenem-resistant Enterobacteriaceae clinical isolate 5 assessed as reduction in bacterial growth incubated for 16 to 20 hrs by CLSI-based broth microdilution method; format: functional; details: time 16-20 hrs; in short: as §2
Klebsiella pneumoniae [30] = test: Antibacterial activity against carbapenem-resistant Klebsiella pneumoniae clinical isolate 6 assessed as reduction in bacterial growth incubated for 16 to 20 hrs by CLSI-based broth microdilution method; format: functional; details: time 16-20 hrs; in short: as §2
Staphylococcus aureus [31] = test: Antibacterial activity against methicillin-resistant Staphylococcus aureus clinical isolate 1 assessed as reduction in bacterial growth incubated for 16 to 20 hrs by CLSI-based broth microdilution method; format: functional; details: time 16-20 hrs; in short: as §2
Enterobacteriaceae [32] = test: Antibacterial activity against NDM1 producing carbapenem-resistant Enterobacteriaceae clinical isolate 7 assessed as reduction in bacterial growth incubated for 16 to 20 hrs by CLSI-based broth microdilution method; format: functional; details: time 16-20 hrs; in short: as §2

## CCCCCCCCCN(C[C@H]1CN(c2ccc(N3CCOCC3)c(F)c2)C(=O)O1)C(=O)[C@@H](N)CCCCN.Cl.Cl
Staphylococcus aureus [1]
  MIC: 16 µg/mL
[2]
  solubility: Soluble
Escherichia coli
  MIC: 64 µg/mL
Enterococcus faecalis
  MIC: 16 µg/mL
Salmonella enterica
  MIC: 64 µg/mL

## CCCCCCCCCCCN(C[C@H]1CN(c2ccc(N3CCOCC3)c(F)c2)C(=O)O1)C(=O)[C@@H](N)CCCN=C(N)N.Cl.Cl.Cl
Enterobacteriaceae [3]
  MIC: 16 µg/mL
Enterobacteriaceae [4]
  MIC: > 64 µg/mL
Staphylococcus aureus [5]
  MIC: 4 µg/mL
Staphylococcus aureus [1]
  MIC: 4 µg/mL
Enterobacteriaceae [6]
  MIC: > 64 µg/mL
Staphylococcus aureus [7]
  MIC: 4 µg/mL
Staphylococcus aureus [8]
  MIC: 8 µg/mL
Klebsiella pneumoniae [9]
  MIC: 16 µg/mL
[2]
  solubility: Soluble
Klebsiella pneumoniae [10]
  MIC: 32 µg/mL
Staphylococcus aureus [11]
  MIC: 4 µg/mL
Klebsiella pneumoniae [12]
  MIC: 8 µg/mL
Klebsiella pneumoniae [13]
  MIC: 16 µg/mL
Staphylococcus aureus [14]
  MIC: 4 µg/mL
Escherichia coli
  MIC: 8 µg/mL
Staphylococcus aureus [15]
  MIC: 4 µg/mL
Staphylococcus aureus [16]
  MIC: 8 µg/mL
Klebsiella pneumoniae [17]
  MIC: 8 µg/mL
Enterobacteriaceae [18]
  MIC: 16 µg/mL
Klebsiella pneumoniae [19]
  MIC: 8 µg/mL
Enterococcus faecalis
  MIC: 8 µg/mL
Klebsiella pneumoniae [20]
  MIC: 16 µg/mL
Klebsiella pneumoniae [21]
  MIC: 8 µg/mL
Enterobacteriaceae [22]
  MIC: 16 µg/mL
Staphylococcus aureus [23]
  MIC: 4 µg/mL
Klebsiella pneumoniae [24]
  MIC: 16 µg/mL
Staphylococcus aureus [25]
  MIC: 4 µg/mL
Enterobacteriaceae [26]
  MIC: 64 µg/mL
Enterobacteriaceae [27]
  MIC: 8 µg/mL
Enterobacteriaceae [28]
  MIC: 16 µg/mL
Salmonella enterica
  MIC: 8 µg/mL
Enterobacteriaceae [29]
  MIC: 16 µg/mL
Klebsiella pneumoniae [30]
  MIC: 16 µg/mL
Staphylococcus aureus [31]
  MIC: 2 µg/mL
Enterobacteriaceae [32]
  MIC: 16 µg/mL

## CCCCCCCCN(C[C@H]1CN(c2ccc(N3CCOCC3)c(F)c2)C(=O)O1)C(=O)[C@@H](N)CCCN=C(N)N.Cl.Cl.Cl
Staphylococcus aureus [1]
  MIC: 16 µg/mL
[2]
  solubility: Soluble
Escherichia coli
  MIC: > 128 µg/mL
Enterococcus faecalis
  MIC: 32 µg/mL
Salmonella enterica
  MIC: > 128 µg/mL

## CCCCCCCCCN(C[C@H]1CN(c2ccc(N3CCOCC3)c(F)c2)C(=O)O1)C(=O)[C@@H](N)CCCN=C(N)N.Cl.Cl.Cl
Staphylococcus aureus [1]
  MIC: 16 µg/mL
[2]
  solubility: Soluble
Escherichia coli
  MIC: 64 µg/mL
Enterococcus faecalis
  MIC: 32 µg/mL
Salmonella enterica
  MIC: 64 µg/mL

## CCCCCCCC[N+](C)(C)CC(=O)NC[C@H]1CN(c2ccc(N3CCOCC3)c(F)c2)C(=O)O1.[Cl-]
Staphylococcus aureus [1]
  MIC: 128 µg/mL
[2]
  solubility: Soluble
Escherichia coli
  MIC: 128 µg/mL
Enterococcus faecalis
  MIC: 64 µg/mL
Salmonella enterica
  MIC: 128 µg/mL

## CCCCCCCCCCN(C[C@H]1CN(c2ccc(N3CCOCC3)c(F)c2)C(=O)O1)C(=O)[C@@H](N)CCCN=C(N)N.Cl.Cl.Cl
Staphylococcus aureus [1]
  MIC: 8 µg/mL
[2]
  solubility: Soluble
Escherichia coli
  MIC: 16 µg/mL
Enterococcus faecalis
  MIC: 8 µg/mL
Salmonella enterica
  MIC: 32 µg/mL

## NC[C@H]1CN(c2ccc(N3CCOCC3)c(F)c2)C(=O)O1
Staphylococcus aureus [1]
  MIC: > 128 µg/mL
Escherichia coli
  MIC: > 128 µg/mL
Enterococcus faecalis
  MIC: > 128 µg/mL
Salmonella enterica
  MIC: > 128 µg/mL

Reference: ChEMBL document CHEMBL4673214, “Synthesis and antibacterial bioactivities of cationic deacetyl linezolid amphiphiles” (Eur J Med Chem, 2018)
